What was measured:
[1] = tested on: Human immunodeficiency virus 1; test: Antiviral activity against HIV1 JSL harboring L10I/L24I/L33F/E35D/M36I/N37S/M46L/I54V/R57K/I62V/L63P/A71V/G73S/82A in protease encoding region infected in human PHA-PBC assessed as inhibition of p24 Gag protein production by ELISA; format: functional, organism-based; settings: Human immunodeficiency virus 1, JSL
Procedure, shortened: (§1)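 Phytohemagglutinin-stimulated PBMs (10^6/ml) infected with 50 TCID50s of each primary isolate, cultured with or without drug in 10-fold serial dilutions. On day 7, supernatant p24 Gag was measured by automated chemiluminescent enzyme immunoassay. […] Triplicate.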

[2] = tested on: Human immunodeficiency virus 1; test: Antiviral activity against HIV1 TM harboring L10I/K14R/R41K/M46L/I54V/L63P/A71V/V82A/L90M/I93L in protease encoding region infected in human PHA-PBC assessed as inhibition of p24 Gag protein production by ELISA; format: functional, organism-based; settings: Human immunodeficiency virus 1, TM; procedure, shortened: as §1
[3] = tested on: Human immunodeficiency virus 1; test: Antiviral activity against HIV1 MOKW infected in human PHA-PBC assessed as inhibition of p24 Gag protein production by ELISA; format: functional, organism-based; settings: Human immunodeficiency virus 1, MOKW; procedure, shortened: as §1
[4] = tested on: Human immunodeficiency virus 1; test: Ratio of EC50 for HIV1 B harboring L10I/I15V/E35D/N37E/K45R/I54V/L63P/A71V/V82T/L90M/I93L/C95F in protease encoding region to EC50 for HIV1 ERS104pre; format: functional
[5] = tested on: Human immunodeficiency virus 1; test: Antiviral activity against HIV1 A harboring L10I/I15V/E35D/N37E/K45R/I54V/L63P/A71V/V82T/L90M/I93L/C95F in protease encoding region infected in human PHA-PBC assessed as inhibition of p24 Gag protein production by ELISA; format: functional, organism-based; settings: Human immunodeficiency virus 1, A
Procedure, shortened: (§2)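 Phytohemagglutinin-stimulated PBMs (10^6/ml) infected with 50 TCID50s of each primary isolate, cultured with or without drug in 10-fold serial dilutions. On day 7, supernatant p24 Gag was measured by automated chemiluminescent enzyme immunoassay. Triplicate.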

[6] = tested on: Human immunodeficiency virus 1; test: Ratio of EC50 for HIV1 JSL harboring L10I/L24I/L33F/E35D/M36I/N37S/M46L/I54V/R57K/I62V/L63P/A71V/G73S/82A in protease encoding region to EC50 for HIV1 ERS104pre; format: functional
[7] = tested on: Human immunodeficiency virus 1; test: Antiviral activity against HIV1 MM harboring L10I/K43T/M46L/I54V/L63P/A71V/V82A/L90M/Q92K in protease encoding region infected in human PHA-PBC assessed as inhibition of p24 Gag protein production by ELISA; format: functional, organism-based; settings: Human immunodeficiency virus 1, MM; procedure, shortened: as §1
[8] = tested on: Human immunodeficiency virus 1; test: Ratio of EC50 for HIV1 MM harboring L10I/K43T/M46L/I54V/L63P/A71V/V82A/L90M/Q92K in protease encoding region infected to EC50 for HIV1 ERS104pre; format: functional
[9] = tested on: Human immunodeficiency virus 1; test: Antiviral activity against HIV1 G harboring L10I/V11I/T12E/I15V/L19I/R41K/M46L/L63P/A71T/V82A/L90M in protease encoding region infected in human PHA-PBC assessed as inhibition of p24 Gag protein production by ELISA; format: functional, organism-based; settings: Human immunodeficiency virus 1, G; procedure, shortened: as §1
[10] = tested on: Human immunodeficiency virus 1; test: Ratio of EC50 for HIV1 A harboring L10I/I15V/E35D/N37E/K45R/I54V/L63P/A71V/V82T/L90M/I93L/C95F in protease encoding region to EC50 for HIV1 ERS104pre; format: functional
[11] = tested on: Human immunodeficiency virus 1; test: Ratio of EC50 for HIV1 TM harboring L10I/K14R/R41K/M46L/I54V/L63P/A71V/V82A/L90M/I93L in protease encoding region to EC50 for HIV1 ERS104pre; format: functional
Procedure, shortened: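 PHA-stimulated PBMs (10^6/ml) infected with 50 TCID50s of primary HIV-1 isolate and cultured with 10-fold serial drug dilutions. Day 7 supernatant p24 Gag measured by chemiluminescent enzyme immunoassay. […] Triplicate. Ratio is resistant isolate EC50 over reference isolate EC50.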

[12] = tested on: Human immunodeficiency virus 1; test: Ratio of EC50 for HIV1 C harboring L10I/I15V/K20R/L24I/M36I/M46L/I54V/I62V/L63P/K70Q/V82A/L89M in protease encoding region to EC50 for HIV1 ERS104pre; format: functional
[13] = tested on: Human immunodeficiency virus 1; test: Antiviral activity against HIV1 B harboring L10I/I15V/E35D/N37E/K45R/I54V/L63P/A71V/V82T/L90M/I93L/C95F in protease encoding region infected in human PHA-PBC assessed as inhibition of p24 Gag protein production by ELISA; format: functional, organism-based; settings: Human immunodeficiency virus 1, B; procedure, shortened: as §1
[14] = tested on: Human immunodeficiency virus 1; test: Antiviral activity against HIV1 ERS104pre infected in human PHA-PBC assessed as inhibition of p24 Gag protein production by ELISA; format: functional, organism-based; settings: Human immunodeficiency virus 1, ERS104pre; procedure, shortened: as §2
[15] = tested on: Human immunodeficiency virus 1; test: Antiviral activity against HIV1 C harboring L10I/I15V/K20R/L24I/M36I/M46L/I54V/I62V/L63P/K70Q/V82A/L89M in protease encoding region infected in human PHA-PBC assessed as inhibition of p24 Gag protein production by ELISA; format: functional, organism-based; settings: Human immunodeficiency virus 1, C; procedure, shortened: as §1
[16] = tested on: Human immunodeficiency virus 1; test: Ratio of EC50 for HIV1 G harboring L10I/V11I/T12E/I15V/L19I/R41K/M46L/L63P/A71T/V82A/L90M in protease encoding region to EC50 for HIV1 ERS104pre; format: functional

Compound Cc1cn([C@H]2C[C@H](N=[N+]=[N-])[C@@H](CO)O2)c(=O)[nH]c1=O [ZIDOVUDINE] has an EC50 [1] of 0.18 µM, an EC50 [2] of 0.89 µM and an EC50 [3] of 0.016 µM. The “Ratio EC50” value [4] was 200, the EC50 [5] was 0.12 µM and the “Ratio EC50” value [6] was 36. The EC50 [7] was 0.45 µM, the “Ratio EC50” value [8] was 90 and the EC50 [9] was 0.6 µM. The “Ratio EC50” value [10] was 24, the “Ratio EC50” value [11] was 178 and the “Ratio EC50” value [12] was 56. The EC50 [13] was > 1 µM, the EC50 [14] was 0.005 µM and the EC50 [15] was 0.28 µM. The “Ratio EC50” value [16] was >120.
